Test results reported in ChEMBL document CHEMBL1124181, “Imidazo[1,2-a]pyrimidines and imidazo[1,2-a]pyrazines: the role of nitrogen position in inotropic activity” (1988).

Organism: Felis catus
Assay: Inotropic activity in cat papillary muscle at 10e-5 M expressed as percent of control
Assay type: functional
Settings: not given
Procedure, shortened: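 Isolated-tissue bath preparation with contractions recorded on a polygraph. Compounds were dissolved in DMSO and added cumulatively, each concentration being allowed to produce its maximal response before the next higher one was added.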

Going from `COc1ccc(-c2nc3cc[nH]cc-3n2)c(OC)c1` to `COc1cc(SC)ccc1-c1nc2cc[nH]cc-2n1`, the “Inotropic activity (% of control)” value falls from 158% to 143%.

First: COc1ccc(-c2cn3cccnc3n2)c(OC)c1
Second: COc1ccc(-c2cn3nccnc3n2)c(OC)c1
The “Inotropic activity (% of control)” value of the first is higher: 136% for the first, 130% for the second.

First: COc1cc(SC)ccc1-c1cn2ccncc2n1
Second: COc1cc([S+](C)[O-])ccc1-c1cn2ccncc2n1 (stereo not drawn)
The “Inotropic activity (% of control)” value of the first is lower: 140% for the first, 161% for the second.

Going from `COc1ccc(-c2cn3ccccc3n2)c(OC)c1` to `COc1ccc(-c2cn3ncccc3n2)c(OC)c1`, the “Inotropic activity (% of control)” value rises from 98% to 115%.

Going from `COc1ccc(-c2cn3cnccc3n2)c(OC)c1` to `COc1ccc(-c2cn3ccncc3n2)c(OC)c1`, the “Inotropic activity (% of control)” value rises from 114% to 145%.

First: COc1cc(S(C)(=O)=O)ccc1-c1cn2ccncc2n1
Second: COc1cc(S(C)(=O)=O)ccc1-c1nc2ccncc2[nH]1
The “Inotropic activity (% of control)” value of the first is higher: 180% for the first, 176% for the second.

Going from `COc1ccc(-c2nc3ccc[nH]c-3n2)c(OC)c1` to `COc1cc([S+](C)[O-])ccc1-c1nc2cccnc2[nH]1` (stereo not drawn) [SULMAZOLE], the “Inotropic activity (% of control)” value falls from 146% to 112%.

For `COc1cc([S+](C)[O-])ccc1-c1nc2cnccc2[nH]1` (stereo not drawn) [ISOMAZOLE], the “Inotropic activity (% of control)” value was 172%.

System: Canis familiaris
Assay: Tested in anesthetized dog for its inotropic activity after intravenous administration
Assay type: functional
Settings: Canis lupus familiaris
Procedure, shortened: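 Mongrel dogs of either sex (7-14 kg), anesthetized with sodium pentobarbital (35 mg/kg iv). Dosing was via a femoral vein cannula. Contractility was measured by a Walton-Brodie strain-gauge arch on the right ventricle (tension 50 g); heart rate by cardiometer; lead II ECG. Doses of 0.01 to 8.0 mg/kg iv were given in increasing steps at 5-min intervals. Peak responses are reported as mean ± SEM (n = 4) or mean ± range (n = 2).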

`COc1ccc(-c2nc3cc[nH]cc-3n2)c(OC)c1` and `COc1cc(SC)ccc1-c1nc2cc[nH]cc-2n1` are within 1.5-fold of each other in ED50: 0.3 mg/kg for the first, 0.2 mg/kg for the second.

Compared with `COc1cc(SC)ccc1-c1cn2ccncc2n1`, `COc1cc([S+](C)[O-])ccc1-c1cn2ccncc2n1` (stereo not drawn) is 5-fold lower in ED50: 0.5 mg/kg for the first, 0.1 mg/kg for the second.

First: COc1cc(S(C)(=O)=O)ccc1-c1cn2ccncc2n1
Second: COc1ccc(-c2cn3ccncc3n2)c(OC)c1
The ED50 of the first is 35-fold lower: 0.02 mg/kg for the first, 0.7 mg/kg for the second.

Compared with `COc1cc(S(C)(=O)=O)ccc1-c1nc2ccncc2[nH]1`, `COc1cc([S+](C)[O-])ccc1-c1nc2cnccc2[nH]1` (stereo not drawn) [ISOMAZOLE] is 1.5-fold higher in ED50: 0.02 mg/kg for the first, 0.03 mg/kg for the second.
